Rows were chosen to be rich in hits. Some 1.2% of all compounds tested hit in one or more screens of this group.
UBC9 SUMO inh – inhibitors of in vitro SUMOylation cascade, primary screen, biochemical, HTRF, uHTS; AID 2006, 2009; HTRF SUMOylation assay, SAE1/SAE2 + UBC9; inhibition, % at 35 µM; SUMO-conjugating enzyme UBC9 (Homo sapiens), P63279; actives 0.36% (n = 290,000); in the data active = inhibition above about 50%, passing the limit was not always enough
TDP2 absorb – human TDP2 enzyme inhibitors, primary screen, biochemical, epi absorbance, recombinant enzyme | inhibition, % at 12.8 µM | AID 720702, 2013 | T5PNP hydrolysis, p-nitrophenol absorbance 415 nm | actives 0.34% (n = 370,000);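 active = inhibition above the mean of all tested compounds plus 3 SD, set per campaign, cut at about 25% in these data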
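Assay system: Recombinant human TDP2 | Quantity: 120 nM TDP2 per well | Incubation: 2 h at 37 °C | Signal: Epi absorbance | Evaluation: Percent inhibition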
NSD2 inh – NSD2 histone methyltransferase inhibitors, primary screen, biochemical, AlphaScreen, single concentration, set 2; NSD2 peptide methylation, 120 min; actives 0.54% (n = 310,000); inhibition, % at 12.5 µM; in the data active = inhibition above about 50%
Fh CTSL1 inh – Fasciola hepatica cathepsin L1 inhibitors, primary screen, counter-screen for PFM18AAP inhibitor project, biochemical, QFRET, fluorogenic peptide substrate | recombinant F. hepatica cathepsin L1, Z-Leu-Arg-MCA fluorescence | inhibition, % at 5.96 µM | actives 0.49% (n = 300,000) | AID 1906, 2009;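 active = inhibition above the mean of all tested compounds plus 3 SD, set per screening campaign, cut at about 17% in these data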
AlphaScreen art – AlphaScreen signal interference with preloaded methylated product, dose response, artefact control for NSD2 inhibitor project, biochemical, cherry-picked samples; shares compounds with NSD2 inh; AlphaScreen artifact counterscreen, preloaded methylated H4 peptide; AC35, µM (highest dose often 10 µM); actives 9.4% (n = 1,500); AID 1053174, 2014; call rule not given here
Hits are given with their value; . = inactive; / = no result given.

SMILES | UBC9 SUMO inh | TDP2 absorb | NSD2 inh | Fh CTSL1 inh | AlphaScreen art
CCOC(=S)SCC(=O)Nc1nc(C)c(C)s1 | . | . | 51 | . | .
O=S1(=O)CC2c3ccc(F)cc3CN2CN1Cc1ccc(F)cc1 (configuration not stated) | / | . | / | / | /
COc1ccc(N2C[C@@]3(O)CC[C@@H](O)[C@@H](OC)[C@@H]3[C@@](C)(O)[C@@H]2CC=C(C)C)cc1 | / | . | . | / | /
COc1cc(C(=O)N2CCN(C3=NS(=O)(=O)c4ccccc43)CC2)cc(OC)c1OC | / | . | . | / | /
O=C(Nc1nnc(SCc2ccccn2)s1)C1CC(=O)N(c2ccc(F)cc2)C1 (configuration not stated) | . | . | / | . | /
CC1CCN(C(=O)CN(Cc2ccc(Cl)cc2)S(C)(=O)=O)CC1 | . | . | 61.7 | . | .
COc1ccc(C(=O)Nc2ccc3[nH]ccc3c2)cc1OC | / | . | 51 | . | .
O=c1c2ccc([N+](=O)[O-])cc2sn1-c1ccccc1 | / | / | 59 | / | .
COc1ccccc1C(=O)NC(=O)COC(=O)Cn1cnc2c1c(=O)n(C)c(=O)n2C | / | . | . | . | /
COc1ccc(NC(=O)CN2CCN(S(=O)(=O)N3CCCCCC3)CC2)cc1 | . | . | 74 | . | .
O=C(O)c1ccc(NS(=O)(=O)c2ccc3c(c2)C2C=CCC2C(c2ccccc2F)N3)cc1 (configuration not stated) | / | . | 158.8 | / | .
COc1ccccc1NC(=O)Cc1cccs1 | . | . | . | . | /
O=C1C(Cl)=C(NCCc2ccccc2)C(=O)c2ccccc21 | / | . | 80.5 | / | .
O=C(O)CCN1C(=O)/C(=C/c2ccc(-c3nc4ccccc4s3)o2)SC1=S | . | . | . | . | /
O=C1C(=Cc2ccco2)CCCC1=Cc1ccco1 | / | . | . | / | /
O=c1[nH][nH]c2c1[C@H](CCc1cccc(Cl)c1)O[C@H](C1CCCC1)C2 | / | . | / | / | /
O=C(c1cc(S(=O)(=O)NCc2ccco2)ccc1Br)N1CCOCC1 | / | . | . | / | /
CCN(CC)CC(C)(C)C(=O)/C=C/c1ccc(/C=C/C(=O)C(C)(C)CN(CC)CC)cc1 | / | . | 101 | / | .
CCN1CCN(c2ncnc3scc(-c4ccc(OC)cc4)c23)CC1 | . | . | 64.1 | . | .
Oc1cccc(C=NCc2ccccc2)c1 | . | . | 159.4 | . | .
CNCc1cc(Br)c(OCC(=O)Nc2ccccc2OC)c(OC)c1 | . | . | 73 | . | .
O=C(CCCc1ccccc1)NCCCN1CCOCC1 | . | . | . | . | /
Cc1ccc(N2CC(C(=O)N3CCc4ccccc43)CC2=O)cc1 (configuration not stated) | . | . | / | . | /
CCn1cc(/C=N\NC(=O)C2(C)CC2(Cl)Cl)c(C)n1 (configuration not stated) | . | . | 62.7 | . | .
CCN1CCCCC(=N/O)/C(=N/O)CCCC1 | . | . | 71.1 | . | .
SMILES | UBC9 SUMO inh | TDP2 absorb | NSD2 inh | Fh CTSL1 inh | AlphaScreen art
CSc1nnc(-c2ccc(S(=O)(=O)N3CCCCC3)cc2)o1 | . | . | . | . | /
CC(=O)NC(c1ccc(F)c(F)c1)c1nc(-c2cc3ccccc3o2)cs1 (configuration not stated) | / | . | . | / | /
CCCC(=O)Nc1ccccc1NC(=O)CCC | . | . | . | . | /
O=C(OC(C(=O)NC1CCCCC1)c1ccccn1)c1cccs1 (configuration not stated) | . | . | 113.5 | . | .
O=C(O)C(c1ccccc1)N1C(=O)/C(=C\c2ccc(O)c(O)c2)SC1=S (configuration not stated) | . | . | 105.1 | . | 7.58µM
COc1cccc(CC(=O)O[C@@H]2CCC[C@@]3(C(=O)N(Cc4ccccc4)c4ccccc43)[C@H]2NC(=O)CCc2ccccc2)c1 | / | . | / | / | /
CCN(CC)C1CCN(c2nc3nonc3nc2NCCOC)C1 (configuration not stated) | . | . | 75 | . | .
CCCS(=O)(=O)NC(=O)C1(C)CCN(C(=O)c2ccc(C(F)(F)F)nc2C)C1 (configuration not stated) | / | / | . | / | /
COC(=O)[C@]12C[C@H](CC(=O)NCc3ccc(C)o3)C(=O)N(Cc3ccccc3)C1=C[C@H](C(C)(C)C)O[C@@H]2C | / | . | / | / | /
Cc1cc2c(cc1C)C(=O)C(Br)=C(N)C2=O | / | . | . | / | /
COc1ccc2c(c1)CC/C(=C\Nc1ccc3c(c1)OCO3)C2=O | . | . | . | . | /
O=C1CCCC2=C1C(c1ccc(O)c(O)c1)c1c(ccc3ncccc13)N2 (configuration not stated) | . | . | 77 | . | .
CCCCNC(=O)c1cc2c(=O)n3cccc(C)c3nc2n1C | . | / | / | / | /
NC1(C(=O)O)CSSC1 | / | . | 76.1 | / | .
Cc1cc(C)c2c3c(sc2n1)C(=O)N(c1ccccc1C)CC(=O)N3 | . | . | . | . | /
O=C1C(=Cc2ccco2)CCC1=Cc1ccco1 | / | . | 141 | / | .
CSc1nsc(SCC(=O)Nc2cccc(NC(C)=O)c2)n1 | . | . | 62.5 | . | .
C=CCOCC(O)Cn1c(N2CCCC2)nc2c1c(=O)n(C)c(=O)n2C (configuration not stated) | . | . | 53 | / | .
CCN(CC)CCCN(Cc1cc2ccc(C)c(C)c2[nH]c1=O)C(=O)NC1CCCCC1 | . | . | 63.3 | . | .
COc1cc(/C=C/c2nc3ccccc3c(=O)[nH]2)cc(Cl)c1O | . | . | 82 | . | .
CC(C)OCCCN(C)C1CCN(S(=O)(=O)c2ccc(-c3cc(C(F)(F)F)on3)s2)CC1 | / | / | . | / | /
CC1CCC2(CC1)NC(=O)N(CC(=O)N(Cc1ccccc1)C(C)(C)C)C2=O (configuration not stated) | / | . | . | / | /
Cc1ccc(NS(=O)(=O)c2cccc(C(=O)N3CCCCCCC3)c2)cc1 | / | . | . | . | /
CCN(CC)CCCN(Cc1cc2cc3c(cc2[nH]c1=O)OCO3)C(=S)NCCCN(C)C | . | . | 79.8 | . | .
CCOC(=O)c1nn(-c2ccc(F)cc2)cc1O | . | . | . | . | /
SMILES | UBC9 SUMO inh | TDP2 absorb | NSD2 inh | Fh CTSL1 inh | AlphaScreen art
Nc1cccc2cnccc12 | . | . | 107.5 | . | .
O=C(c1ccccc1)N(Cc1cccs1)C1CCS(=O)(=O)C1 (configuration not stated) | . | . | . | . | /
COC(=O)[C@]12C[C@H](CC(=O)NCc3cccc(C(F)(F)F)c3)C(=O)N(Cc3ccccc3)C1=C[C@H](C1CCCC1)O[C@@H]2C | / | . | / | / | /
COC(=O)c1ccc(NC(=O)c2ccc(NS(=O)(=O)c3cccc4cccnc34)cc2)cc1 | . | / | . | . | /
COC(=O)c1ccc(-n2nnnc2SCC(=O)NCc2cccc(C(=O)O)c2)cc1 | . | . | 107 | . | .
O=C(C=Cc1ccccc1)c1cc(Br)ccc1O | / | . | 54 | / | .
COc1ccc(N/C=C2\CCc3ccccc3C2=O)cc1 | . | . | 95.1 | . | .

Screening data: PubChem, several laboratories
